Read-outs that look alike come from different tables or passages of the source.
Columns and labels:
KIT mutants [1] = assay type: cell-based; details: 1 μmol/L; for suppression of KIT activation (phosphorylation): COS-1, 4 double mutations (∆557-558 with V654A, T670I, D820G or N822K); for suppression of KIT phosphorylation: COS-1, single mutations in exons 13, 14, and 17, 30 minutes
GIST48 cells = assay: Cell cycle analysis, GIST48; assay type: cell-based; details: GIST48, 1 μmol/L
Procedure, shortened: (§1)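 Test compound added at the doses stated, and cells harvested over a time course. Cells washed twice in PBS, fixed overnight in cold 70% ethanol, and pelleted at 5000 g for 5 min. Pellets incubated with 0.2 mg/mL RNase A for 1 h, then stained with 20 μg/mL propidium iodide at room temperature. DNA content read by flow cytometry. Mean ± SE of triplicate experiments.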

KIT mutants [2] = target: KIT mutants (Homo sapiens, UniProt P10721, D816V); details: COS-1, D816V in exon 17; cited from earlier work
Sequence of KIT mutants (Homo sapiens, UniProt P10721, D816V) (P10721 26-976 D816V): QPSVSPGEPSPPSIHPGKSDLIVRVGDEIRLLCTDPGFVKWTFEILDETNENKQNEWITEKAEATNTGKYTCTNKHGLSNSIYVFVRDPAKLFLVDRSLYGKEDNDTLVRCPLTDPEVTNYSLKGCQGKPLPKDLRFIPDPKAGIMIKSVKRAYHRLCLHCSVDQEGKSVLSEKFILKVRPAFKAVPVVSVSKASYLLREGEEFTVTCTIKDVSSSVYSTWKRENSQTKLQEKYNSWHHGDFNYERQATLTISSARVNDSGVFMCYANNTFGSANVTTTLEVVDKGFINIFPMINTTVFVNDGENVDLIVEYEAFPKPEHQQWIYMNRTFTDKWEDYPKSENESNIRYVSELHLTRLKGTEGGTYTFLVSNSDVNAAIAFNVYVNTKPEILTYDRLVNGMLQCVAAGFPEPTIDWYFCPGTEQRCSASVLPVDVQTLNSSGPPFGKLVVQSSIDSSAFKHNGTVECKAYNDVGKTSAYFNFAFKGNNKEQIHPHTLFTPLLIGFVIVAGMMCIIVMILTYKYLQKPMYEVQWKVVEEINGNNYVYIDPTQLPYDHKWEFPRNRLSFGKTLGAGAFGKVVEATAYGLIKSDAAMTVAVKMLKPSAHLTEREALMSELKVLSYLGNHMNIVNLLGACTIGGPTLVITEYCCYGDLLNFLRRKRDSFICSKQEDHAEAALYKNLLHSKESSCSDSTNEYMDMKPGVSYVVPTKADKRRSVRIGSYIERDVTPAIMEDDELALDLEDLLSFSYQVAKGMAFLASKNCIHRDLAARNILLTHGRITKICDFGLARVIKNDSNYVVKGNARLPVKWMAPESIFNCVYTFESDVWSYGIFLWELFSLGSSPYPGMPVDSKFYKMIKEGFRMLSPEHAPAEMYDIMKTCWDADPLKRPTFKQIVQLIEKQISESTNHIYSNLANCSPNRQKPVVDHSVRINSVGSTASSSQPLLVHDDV

advanced GIST = details: cited from earlier work; for median PFS: advanced GIST patients
GIST-T1 cells = assay: Cell proliferation assay, GIST-T1; assay type: cell-based; details: imatinib-sensitive GIST-T1, Figure S2A
Procedure, shortened: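 GIST-T1 cells were grown in RPMI-1640 with 10% FBS at 37°C, 5% CO₂. 4 × 10⁴ cells were exposed to a range of test compound doses for 120 h. They were then stained with methylene blue for 1 h, and absorbance was read at […].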

GIST430 cells = assay: Cell cycle analysis, GIST430; assay type: cell-based; details: BPR1J373 at 10 nmol/L, 100 nmol/L, and 1 μmol/L
Procedure, shortened: as §1

GIST430 xenograft = GIST430 xenograft in NOD-SCID mice; assay type: in vivo; details: for KIT and KIT phosphorylation in tumors compared with controls: GIST430 xenograft tumors after treatment, Figure 6B
Procedure, shortened: (§2)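 Male NOD-SCID mice (6–8 weeks, SPF) received GIST430 cells (2 × 10⁷/mouse) s.c. At 50–100 mm³, vehicle or test compound in 20% (2-hydroxypropyl)-β-cyclodextrin was given orally on days 1–5 weekly for 2 weeks. Controls n=5, treated groups n=6. Tumor volume (length × width² × π/6) and body weight were recorded three times weekly up to 16 days. Comparison: Wilcoxon rank sum.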

[3] = Body weight and survival of GIST430 xenograft mice; assay type: in vivo; details: regorafenib 30 mg/kg; for body weight (mean ± SE): oral, 2 weeks, BPR1J373 50 mg/kg, sunitinib 40 mg/kg
Procedure, shortened: as §2

Row | Compound | suppression of KIT activation (phosphorylation) (KIT mutants [1]) | suppression of KIT phosphorylation (KIT mutants [1]) | cell cycle change (GIST48 cells) | suppression of KIT phosphorylation (KIT mutants [2]) | disease control rate (advanced GIST; advanced GIST, initial phase II study) | antiproliferative effect (GIST-T1 cells) | cell cycle change (GIST430 cells) | KIT and KIT phosphorylation in tumors compared with controls (GIST430 xenograft) | body weight (mean ± SE) [3] | mice that died before completion of the experiment ([3]; 6 mice, died at day 14) | median PFS (advanced GIST; third-line treatment, phase III) | antitumor effect vs control, P (Wilcoxon rank sum test) (GIST430 xenograft; oral, day 1 to day 5 per week for 2 weeks, BPR1J373 50 mg/kg, sunitinib 40 mg/kg) | median PFS (advanced GIST; second-line treatment)
1 | Cc1ccc(NC(=O)c2ccc(CN3CCN(C)CC3)cc2)cc1Nc1nccc(-c2cccnc2)n1 [Imatinib] | variable effects | differentially suppressed | Neither 1 μmol/L imatinib nor nilotinib induced S or G2/M arrest | resistant | 81.6% | – | – | – | – | – | – | – | –
2 | Cc1cn(-c2cc(NC(=O)c3ccc(C)c(Nc4nccc(-c5cccnc5)n4)c3)cc(C(F)(F)F)c2)cn1 [Nilotinib] | variable effects | differentially suppressed | Neither 1 μmol/L imatinib nor nilotinib induced S or G2/M arrest | resistant | – | best antiproliferative effects | – | – | – | – | – | – | –
3 | CNC(=O)c1cc(Oc2ccc(NC(=O)Nc3ccc(Cl)c(C(F)(F)F)c3)c(F)c2)ccn1 [Regorafenib] | variable effects | differentially suppressed | only a mild increase in subG1 and a mild decrease in S and G2/M proportions | – | – | – | did not induce significant cell cycle changes | decreased expression levels of KIT and KIT phosphorylation | 28.82 ± 0.52 g | 1 | 4.8 months | – | –
4 | CCN(CC)CCNC(=O)c1c(C)[nH]c(/C=C2\C(=O)Nc3ccc(F)cc32)c1C [Sunitinib] | variable effects | differentially suppressed | – | resistant | – | best antiproliferative effects | – | decreased expression levels of KIT and KIT phosphorylation | 29.1 ± 1.04 g | – | – | 0.03 | 6.8 months
